# Experimental data of several laboratories.
# Compare with care: the assays were run in different laboratories.
# ABL1 non-phosphorylated: Tyrosine-protein kinase ABL1, non-phosphorylated (ABL1, Homo sapiens, UniProt P00519)
# ABL1 phosphorylated: Tyrosine-protein kinase ABL1, phosphorylated (ABL1, Homo sapiens, UniProt P00519)
# ABL1 M351T phosphorylated: Tyrosine-protein kinase ABL1, phosphorylated (ABL1, Homo sapiens, UniProt P00519, M351T)
# ABL1 F317L phosphorylated: Tyrosine-protein kinase ABL1, phosphorylated (ABL1, Homo sapiens, UniProt P00519, F317L)
# ABL1 E255K phosphorylated: Tyrosine-protein kinase ABL1, phosphorylated (ABL1, Homo sapiens, UniProt P00519, E255K)
# ABL1 T315I: Tyrosine-protein kinase ABL1 (ABL1, Homo sapiens, UniProt P00519, T315I)
# ABL1 F317I phosphorylated: Tyrosine-protein kinase ABL1, phosphorylated (ABL1, Homo sapiens, UniProt P00519, F317I)
# ABL1 H396P phosphorylated: Tyrosine-protein kinase ABL1, phosphorylated (ABL1, Homo sapiens, UniProt P00519, H396P)
# ABL1 T315I phosphorylated: Tyrosine-protein kinase ABL1, phosphorylated (ABL1, Homo sapiens, UniProt P00519, T315I)
Compound,target,read-out,technique,tested at,remaining binding
O=C(NCCCN1CCOCC1)c1ccc(Nc2nccc(-c3cc4ccccc4s3)n2)cc1,"Tyrosine-protein kinase ABL1, non-phosphorylated (ABL1, Homo sapiens, UniProt P00519, T315I)",binding,competition with immobilised ligand,1 µM,19%
c1cncc(-c2cccc(Nc3nccc(NC4CCCCC4)n3)c2)c1,ABL1 non-phosphorylated,binding,competition with immobilised ligand,10 µM,35%
Cc1cnn2ncc(-c3ccnc(N(C)C)n3)c2c1,"Tyrosine-protein kinase ABL1 (ABL1, Homo sapiens, UniProt P00519, H396P)",binding,,1 µM,81%
COc1cnc(Nc2cccc(S(N)(=O)=O)c2)nc1N1CCN(c2ccccc2)CC1,ABL1 phosphorylated,binding,competition with immobilised ligand,1 µM,79%
F[C@@H]1CCN(c2nccc(-c3cnn4ncccc34)n2)C1,"Tyrosine-protein kinase ABL1 (ABL1, Homo sapiens, UniProt P00519, Y253F)",binding,,1 µM,90%
C=CC(=O)N1CCC(C(=O)NCC(=O)N2CCN(c3nc(-c4cnc(N)nc4C(F)F)nc(N4CCOCC4)n3)CC2)CC1,ABL1 M351T phosphorylated,binding,competition with immobilised ligand,1 µM,99%
O=C(NCC1CCOCC1)c1n[nH]cc1NC(=O)c1c(F)cccc1F,ABL1 M351T phosphorylated,binding,competition with immobilised ligand,1 µM,91%
CCN1CCN(Cc2ccc(C(=O)Nc3ccc(C)c(Oc4ccc5c(c4)CC(=O)N5)c3)cc2C(F)(F)F)CC1,ABL1 M351T phosphorylated,binding,competition with immobilised ligand,1 µM,55%
CO[C@H]1CC[C@H](CNc2ccc(S(=O)(=O)NC(=O)c3ccc(N4CCN(CC5=C(c6ccc(Cl)cc6)CC(C)(C)CC5)CC4)cc3Oc3cnc4[nH]ccc4c3)cc2[N+](=O)[O-])CC1,ABL1 F317L phosphorylated,cell-free assay,competition with immobilised ligand,1 µM,83%
O=C(c1ccc(Nc2nccc(-c3cc4ccccc4s3)n2)cc1)N1CCC(N2CCCC2)CC1,ABL1 E255K phosphorylated,binding,competition with immobilised ligand,1 µM,9.9%
CNC(=O)[C@@H]1CC[C@@H](n2c(-c3ccc4cnccc4c3)nc3ccc(C(=O)NCc4cccc(C(N)=O)c4)cc32)C1,ABL1 F317L phosphorylated,binding,competition with immobilised ligand,1 µM,95%
C[C@H]1CCN(c2nccc(-c3cnn4ncccc34)n2)C1,ABL1 T315I,binding,,1 µM,82%
C[C@@H]1CN(c2cc(-c3nn(C)c4ccc(OC5(C)CC5)cc34)ncn2)C[C@H](C)O1,ABL1 F317I phosphorylated,binding,,1 µM,75%
O=C(Nc1c[nH]nc1C(=O)NC1CCNCC1)c1cc(F)cc(F)c1,ABL1 H396P phosphorylated,binding,competition with immobilised ligand,1 µM,100%
CN([C@@H]1CCc2c(CC(=O)O)c3ccccc3n2C1)S(=O)(=O)c1ccc(F)cc1,ABL1 F317L phosphorylated,cell-free assay,competition with immobilised ligand,1 µM,92%
COc1ncc2cc3ccccc3nc2c1C#N,ABL1 F317L phosphorylated,cell-free assay,competition with immobilised ligand,5 µM,86%
CN(CCCC(F)(F)F)c1nccc(-c2cnn3ncccc23)n1,ABL1 phosphorylated,binding,,1 µM,100%
O=C(c1ccc(Nc2ncc(Cl)c(-c3cc4ccccc4s3)n2)cc1)N1CCC(N2CCCC2)CC1,ABL1 E255K phosphorylated,binding,competition with immobilised ligand,1 µM,13%
O=C(NCc1ncc(C(F)(F)F)cc1Cl)c1ccc2c(c1)C1(CCS(=O)(=O)CC1)[C@H](C1CC1)N2S(=O)(=O)c1ccc(F)cc1,"Tyrosine-protein kinase ABL1, phosphorylated (ABL1, Homo sapiens, UniProt P00519, Q252H)",cell-free assay,competition with immobilised ligand,1 µM,70%
N[C@@H]1CCN(c2nccc(-c3cnn4ncccc34)n2)C1,ABL1 T315I,binding,,1 µM,95%
COc1cc(-c2cn(C3CCc4c(F)cccc4N(CC(F)(F)F)C3=O)nn2)ccc1-n1cnc(C)c1 (centres unmarked),ABL1 phosphorylated,cell-free assay,competition with immobilised ligand,1 µM,100%
Cc1cnc(Nc2ccc(C(=O)N3CCC(N4CCCC4)CC3)cc2)nc1-c1cc2ccccc2s1,ABL1 F317I phosphorylated,binding,competition with immobilised ligand,1 µM,57%
CN(C)CC#Cc1ccc(OCCCc2sc(N3CCc4cccc(C(=O)Nc5nc6ccccc6s5)c4C3)nc2C(=O)O)c(F)c1,ABL1 T315I phosphorylated,cell-free assay,competition with immobilised ligand,1 µM,92%
Nc1ncc2c(n1)-c1c([nH]c3ccc(C#CC4CC4)cc13)CCCC2,ABL1 H396P phosphorylated,binding,competition with immobilised ligand,1 µM,93%
O=C(c1ccc(Nc2ncc(Cl)c(-c3ccc(Cl)s3)n2)cc1)N1CCC(N2CCCC2)CC1,"Tyrosine-protein kinase ABL1, non-phosphorylated (ABL1, Homo sapiens, UniProt P00519, Q252H)",binding,competition with immobilised ligand,1 µM,1%
COc1cnc(Nc2cccc(S(N)(=O)=O)c2)nc1N1CCN(c2ccccc2)C(=O)C1,ABL1 T315I phosphorylated,binding,competition with immobilised ligand,1 µM,77%
CC(=O)C1=C(C)N(c2cccc(C(F)(F)F)c2)C(=O)N[C@@H]1c1ccc(C#N)nc1,ABL1 T315I phosphorylated,cell-free assay,competition with immobilised ligand,1 µM,96.9%
CN(C)c1ncc(F)c(-c2cnn3ncccc23)n1,ABL1 non-phosphorylated,binding,competition with immobilised ligand,1 µM,89%
O=C(NCCCN1CCOCC1)c1ccc(Nc2ncc(Cl)c(-c3ccc(Cl)s3)n2)cc1,"Tyrosine-protein kinase ABL1, non-phosphorylated (ABL1, Homo sapiens, UniProt P00519, F317I)",binding,competition with immobilised ligand,1 µM,100%
Cc1c(C(=O)O)cc(-c2ccc(C3CCNCC3)cc2)c2ccc(-c3ccc(C(F)(F)F)cc3)cc12,ABL1 F317I phosphorylated,binding,,1 µM,100%
CN(c1nccc(-c2cnn3ncccc23)n1)C1CC1,ABL1 phosphorylated,binding,,1 µM,99%
C[C@@H](c1ccc(-n2cnc3c(N)ncnc32)cc1)N1CCc2nn(C)c(Cc3ccccc3)c2C1=O,ABL1 H396P phosphorylated,binding,competition with immobilised ligand,0.1 µM,79%
